From ChEMBL document CHEMBL1811913, “Trimethoxy-chalcone derivatives inhibit growth of Leishmania braziliensis: synthesis, biological evaluation, molecular modeling and structure-activity relationship (SAR)” (Bioorg Med Chem, 2011) come the findings set out here.

Calls of active or inactive are those of the source. The calls are words filed in the database; no cut-off is given here.

By IC50 is commonly meant the concentration at which inhibition is half-maximal. What is called CC50 is the concentration that lowers cell viability or growth by half.

The nature of data set [1]: Selectivity index, ratio of CC50 for african green monkey Vero cells to IC50 for promastigotes form of Leishmania braziliensis MHOM/BR/75/M2904. The format is functional.
For data set [2], the system named is Leishmania braziliensis. Briefly: Antileishmanial activity against promastigotes form of Leishmania braziliensis MHOM/BR/75/M2904 after 72 hrs. The format is functional. As to conditions: MHOM/BR/75/M2904, 72 h. Put shortly:
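5.0 × 10^6 promastigotes/mL were exposed to 500, 100, 50, 25, 10, 5 and 1 (DMSO ≤1% final) at 28 °C for 72 h, and living parasites were counted in a Neubauer chamber. IC50 came from linear regression, mean ± standard error of three independent experiments.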

Data set [3] is described as follows: Cytotoxicity against african green monkey Vero cells after 72 hrs. Conditions: chlorocebus sabaeus. The data set is classed as cell-based.
The test system of data set [4] is Leishmania braziliensis. Briefly: Antileishmanial activity against promastigotes form of Leishmania braziliensis MHOM/BR/75/M2904 at 50 uM after 72 hrs. The data set is classed as functional.
The next data set deals with Vero. Briefly: Cytotoxicity against african green monkey Vero cells at 50 uM after 72 hrs. The data set is classed as cell-based. Conditions: chlorocebus sabaeus.
The target of data set [5] is T1, Nitric oxide synthase, inducible (Mus musculus) (UniProt P29477).
T1 sequence (whole entry): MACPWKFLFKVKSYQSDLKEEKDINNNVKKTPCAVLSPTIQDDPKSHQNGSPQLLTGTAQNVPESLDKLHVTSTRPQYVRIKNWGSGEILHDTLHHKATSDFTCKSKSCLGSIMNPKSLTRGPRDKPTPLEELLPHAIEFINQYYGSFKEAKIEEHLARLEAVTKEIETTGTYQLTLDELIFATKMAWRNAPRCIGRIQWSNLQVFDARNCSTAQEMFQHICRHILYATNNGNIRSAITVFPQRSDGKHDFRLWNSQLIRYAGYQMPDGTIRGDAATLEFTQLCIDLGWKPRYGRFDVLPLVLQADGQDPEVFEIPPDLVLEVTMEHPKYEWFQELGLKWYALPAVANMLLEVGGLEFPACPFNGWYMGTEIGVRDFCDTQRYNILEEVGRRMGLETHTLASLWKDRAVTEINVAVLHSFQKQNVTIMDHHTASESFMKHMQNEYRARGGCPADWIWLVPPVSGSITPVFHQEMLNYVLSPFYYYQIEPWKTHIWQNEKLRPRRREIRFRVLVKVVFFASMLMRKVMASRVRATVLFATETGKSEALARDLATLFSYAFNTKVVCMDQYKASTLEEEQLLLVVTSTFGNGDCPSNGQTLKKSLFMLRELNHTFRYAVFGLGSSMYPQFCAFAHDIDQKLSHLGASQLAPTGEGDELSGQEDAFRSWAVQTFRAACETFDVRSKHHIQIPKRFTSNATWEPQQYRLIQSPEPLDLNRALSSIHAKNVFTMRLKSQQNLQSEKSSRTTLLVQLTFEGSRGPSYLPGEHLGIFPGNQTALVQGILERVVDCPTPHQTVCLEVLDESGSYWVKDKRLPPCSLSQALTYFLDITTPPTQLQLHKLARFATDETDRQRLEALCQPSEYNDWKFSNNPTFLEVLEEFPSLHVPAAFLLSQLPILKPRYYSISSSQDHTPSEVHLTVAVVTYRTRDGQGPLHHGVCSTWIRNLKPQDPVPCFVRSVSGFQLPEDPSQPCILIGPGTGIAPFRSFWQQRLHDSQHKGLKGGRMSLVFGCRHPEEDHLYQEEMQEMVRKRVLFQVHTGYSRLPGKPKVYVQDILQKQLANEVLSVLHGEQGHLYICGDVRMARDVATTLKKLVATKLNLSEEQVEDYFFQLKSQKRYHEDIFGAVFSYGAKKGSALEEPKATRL
The data set can be described thus: Inhibition of iNOS-mediated LPS-induced nitric oxide production in mouse RAW264.7 cells. The data set is classed as cell-based.

With `COc1cc(OC)c(C(=O)/C=C/c2cccc(Cl)c2)cc1OC`, the “Ratio CC50/IC50” value in data set [1] stood at 24.8. This compound registered an IC50 in the data set with Leishmania braziliensis [2] of 15.4 µM. Further, the midpoint of cytotoxicity in data set [3], the CC50 at 72 h, lay at 382 µM.

`COc1cc(OC)c(C(=O)/C=C/c2ccccc2Cl)cc1OC`: the inhibition result in the data set on Leishmania braziliensis [4] was “inactive”. Besides, the Activity result in the data set on Vero is listed as “Non-toxic”.

As for `COc1cc(OC)c(C(=O)/C=C/c2ccc(Cl)c(Cl)c2)cc1OC`, the “Ratio CC50/IC50” value in data set [1] is reported as 6.1. This compound yielded an IC50 with Leishmania braziliensis [2] of 148 µM. For the same compound, the midpoint of cytotoxicity in data set [3], the CC50 at 72 h, lay at 906 µM.

As for `COc1cccc(/C=C/C(=O)c2cc(OC)c(OC)cc2OC)c1`, the “Ratio CC50/IC50” value in data set [1] amounted to 21.1. This compound also displayed a half-inhibitory concentration (IC50) in the data set on Leishmania braziliensis [2] of 14 µM. Besides, in data set [3], the CC50 at 72 h was determined as 295 µM.

As to `COc1cc(OC)c(C(=O)/C=C/c2ccccc2Cl)c(OC)c1`, the inhibition entry in data set [5] was “Active”.

For the compound `COc1cc(O)c(C(=O)/C=C/c2cccc(Cl)c2)c(OC)c1`, the “Ratio CC50/IC50” value in data set [1] stood at 1.8. This compound showed an IC50 in the data set with Leishmania braziliensis [2] of 194 µM. This compound had a CC50 at 72 h in data set [3] of 341 µM.

On to `COc1cc(OC)c(C(=O)/C=C/c2ccccc2)cc1OC`, for which the “Ratio CC50/IC50” value in data set [1] was 30.6. The compound further showed an IC50 in the data set with Leishmania braziliensis [2] of 12.8 µM. In addition, in data set [3], it took 392 µM to reach half-maximal cytotoxicity (CC50 at 72 h).

Regarding `N=C(N)c1ccc(OCCCCCOc2ccc(C(=N)N)cc2)cc1` [PENTAMIDINE], in the data set on Leishmania braziliensis [2], the midpoint of inhibition, the IC50, lay at 6 µM.

On to `COc1cc(OC)c(C(=O)/C=C/c2ccc(Cl)cc2)cc1OC`, for which the “Ratio CC50/IC50” value in data set [1] is recorded as 9.4. The IC50 with Leishmania braziliensis [2] worked out at 29.7 µM. The compound further came in with a cytotoxic concentration (CC50) at 72 h in data set [3] of 279 µM.

Regarding `COc1cc(OC)c(C(=O)/C=C/c2ccc3c(c2)OCO3)c(OC)c1`, the inhibition entry with Leishmania braziliensis [4] was “inactive”. For the same compound, the Activity result in the data set with Vero is “Non-toxic”.
